Reference: ChEMBL document CHEMBL4020838, “The Discovery of ( S)-1-(6-(3-((4-(1-(Cyclopropanecarbonyl)piperidin-4-yl)-2-methylphenyl)amino)-2,3-dihydro-1 H-inden-4-yl)pyridin-2-yl)-5-methyl-1 H-pyrazole-4-carboxylic Acid, a Soluble Guanylate Cyclase Activator Specifically Designed for Topical Ocular Delivery as a Therapy for Glaucoma” (J Med Chem, 2018)
Calls of active or inactive are those of the source. No cut-off for these calls is given here.

Assays:
[1] = Activation of HUVEC-derived soluble guanylate cyclase expressed in CHOK1 cells assessed as increase in cGMP production after 1 hr by HTRF assay; type: cell-based; settings: CHO-K1, 1 h
Procedure, shortened: (§1)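 High-throughput assay in Chinese hamster ovary cells expressing sGC. cGMP was measured across a dose range. EC50 and Emax (maximal cGMP produced) were taken from the dose-response curve.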

Homo sapiens [2] = species on record: Homo sapiens; assay: Activation of HUVEC-derived soluble guanylate cyclase expressed in CHOK1 cells assessed as increase in cGMP production after 1 hr by HTRF assay relative to 1-{6-[5-chloro-2-({4-[trans-4-(trifluoromethyl)cyclohexyl]-benzyl}oxy)phenyl)pyridin-2-yl)-5-(trifluoromethyl)-1H-pyrazole-4-carboxylic acid; type: cell-based; procedure, shortened: as §1
[3] = Activation of soluble guanylate cyclase in human GTM3 cells assessed as increase in cGMP production after 30 mins by fluorescence assay; type: cell-based; settings: Homo sapiens, GTM3, 0.5 h
Procedure, shortened: (§2)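 Immortalized glaucomatous trabecular meshwork (GTM-3) cells expressing endogenous levels of sGC were used. cGMP was read across a dose range. EC50 and Emax were derived from the dose-response curve.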

Homo sapiens [4] = species on record: Homo sapiens; assay: Activation of soluble guanylate cyclase in human GTM3 cells assessed as increase in cGMP production after 30 mins by fluorescence assay relative to 1-{6-[5-chloro-2-({4-[trans-4-(trifluoromethyl)cyclohexyl]-benzyl}oxy)phenyl)pyridin-2-yl)-5-(trifluoromethyl)-1H-pyrazole-4-carboxylic acid; type: cell-based; procedure, shortened: as §2
Oryctolagus cuniculus [5] = assay: Toxicity in New Zealand albino rabbit eye up to 300 ug administered as single topical dose measured up to 24 hrs post dose; settings: in vivo, topical_or_ocular
Cynomolgus monkey [6] = assay: Reduction of intraocular pressure in laser-induced ocular hypertensive cynomolgus monkey at 300 ug administered as single topical dose; type: functional; settings: Macaca fascicularis
Procedure, shortened: (§3)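 Cynomolgus monkeys with laser-induced elevated IOP received a single topical ocular dose of 300 μg in a 30 μL drop. IOP and ocular signs were observed after dosing.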

Cynomolgus monkey [7] = assay: Toxicity in laser-induced ocular hypertensive cynomolgus monkey assessed as ocular irritation at 300 ug administered as single topical dose; set-up: species or system Macaca fascicularis; settings: in vivo, topical_or_ocular; procedure, shortened: as §3
Cynomolgus monkey [8] = assay: Reduction of intraocular pressure in laser-induced ocular hypertensive cynomolgus monkey at 100 ug administered as single topical dose measured at 6 hr post dose relative to control; type: functional, Macaca fascicularis; set-up: scale not given: the % may be the effect or the level left
Procedure, shortened: (§4)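 Cynomolgus monkeys with laser-induced elevated IOP received one 30 μL topical ocular drop containing 100 μg of compound, formulated as a suspension. Percent IOP reduction was recorded at 6 h and at 24 h after dosing.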

Cynomolgus monkey [9] = assay: Reduction of intraocular pressure in laser-induced ocular hypertensive cynomolgus monkey at 100 ug administered as single topical dose measured at 24 hrs post dose relative to control; type: functional, Macaca fascicularis; set-up: scale not given: the % may be the effect or the level left; procedure, shortened: as §4
Cynomolgus monkey [10] = assay: Toxicity in laser-induced ocular hypertensive cynomolgus monkey assessed as conjunctival hyperemia at 300 ug administered as single topical dose; set-up: species or system Macaca fascicularis; settings: in vivo, topical_or_ocular; procedure, shortened: as §3
Cynomolgus monkey [11] = assay: Toxicity in laser-induced ocular hypertensive cynomolgus monkey assessed as ocular discharge at 300 ug administered as single topical dose; set-up: species or system Macaca fascicularis; settings: in vivo, topical_or_ocular; procedure, shortened: as §3
Oryctolagus cuniculus [12] = assay: Toxicity in New Zealand albino rabbit assessed as conjunctival hyperemia at 300 ug administered as single topical dose measured up to 24 hrs post dose; settings: in vivo, topical_or_ocular
Oryctolagus cuniculus [13] = assay: Toxicity in New Zealand albino rabbit assessed as ocular discharge at 300 ug administered as single topical dose measured up to 24 hrs post dose; settings: in vivo, topical_or_ocular

Compound | EC50 [1] [nM] | Emax (Homo sapiens [2]) [%] | EC50 [3] [nM] | Emax (Homo sapiens [4]) [%] | Activity (Oryctolagus cuniculus [5]) | Activity (Cynomolgus monkey [6]) | Activity (Cynomolgus monkey [7]) | Activity (Cynomolgus monkey [8]) [%] | Activity (Cynomolgus monkey [9]) [%] | Activity (Cynomolgus monkey [10]) | Activity (Cynomolgus monkey [11]) | Activity (Oryctolagus cuniculus [12]) | Activity (Oryctolagus cuniculus [13])
CCc1c(C)sc(-c2cccc(-n3ncc(C(=O)O)c3C(F)(F)F)n2)c1COc1ccc(C2CCN(C(=O)C3CC3)CC2)cc1C | 1 | 101 | 12 | 93 | Non-Toxic | Active | Toxic |  |  |  |  |  | 
CCC(=O)N1CCC(c2ccc(OCc3ccsc3-c3cccc(-n4ncc(C(=O)O)c4C(F)(F)F)n3)c(C)c2)CC1 | 5.5 | 100 | 370 | 97 |  |  |  | 17 | 10 | Toxic | Toxic | Toxic | Toxic
